Experimental data taken from ChEMBL document CHEMBL3769372, “Specific Inhibitors of HIV Capsid Assembly Binding to the C-Terminal Domain of the Capsid Protein: Evaluation of 2-Arylquinazolines as Potential Antiviral Compounds” (J Med Chem, 2016).
Residues, ends and D or L forms follow the SMILES beside them.

Experiments:
[1] = molecular target: T1, Structural capsid protein (Human immunodeficiency virus 1, UniProt Q76129); assay: Binding affinity to recombinant N-terminal GST-tagged HIV1 NL4-3 capsid C-terminal domain (146 to 231 residues) incubated for 2 hrs by alphascreen assay
T1 sequence (Q76129 whole entry, the tested form may be a part): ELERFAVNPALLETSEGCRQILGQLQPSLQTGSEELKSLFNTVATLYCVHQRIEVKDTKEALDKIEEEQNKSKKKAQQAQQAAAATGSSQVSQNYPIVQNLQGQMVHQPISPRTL
Procedure, shortened: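 AlphaScreen competition: GST-fused CA (60 nM) on glutathione acceptor beads and biotinylated peptide (30 nM) on streptavidin donor beads, beads 10 µg/ml. Buffer was PBS, 0.05% Tween 20, 2 mM DTT. Compounds were titrated 0.2–200 µM and incubated 2 h at RT, with emission read at 520–620 nm. Inhibition was normalized to DMSO-only (max) and buffer (min) controls.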

[2] = Cytotoxicity against human TZM-bl cells assessed as cell viability at 10 uM after 48 hrs by MTS assay relative to control; type: cell-based; details: read-out: Activity
Procedure, shortened: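 TZM-bl cells (DMEM, 10% FBS, 10 mM HEPES) incubated with compound at 37 °C, 5% CO2 for 48 h in parallel with the infectivity assay; viability by MTS read-out. Tested in triplicate at 10 µM final, with titration 0.625–20 µM; values normalized to DMSO-only treated cells.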

[3] = system: Human immunodeficiency virus 1; assay: Antiviral activity against HIV1 NL4-3 infected in human TZM-bl cells assessed as inhibition of viral replication administered 6 hrs postinfection measured 48 hrs by luciferase reporter gene assay; type: functional, organism-based; details: Human immunodeficiency virus 1, NL4-3, TZM-bl
Procedure, shortened: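 TZM-bl cells infected with NL4-3 stock (from MT-4 co-culture) at MOI 1; at 6 h p.i. medium replaced with DMEM containing compound, refreshed at 30 h p.i.; supernatants collected at 52 h p.i. and titrated on fresh TZM-bl cells; infection read by luciferase at 48 h p.i.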

[4] = Binding affinity to recombinant HIV1 NL4-3 capsid E187A mutant by isothermal titration calorimetry; parameters: species or system Human immunodeficiency virus 1
Procedure, shortened: (§1)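 Point mutants made by PCR, expressed solubly in E. coli BL21(DE3)RIL, enriched by ammonium sulphate fractionation (20–50%), then MonoS cation exchange (pH 5.5) and Superdex75 gel filtration. Binding by ITC at 25 °C in 30 mM MES pH 6.0, 10% glycerol, 2 mM 2-mercaptoethanol, 2% DMSO. 320–350 µM peptide ligand was injected in 2 µl steps into 23–33 µM protein, with a buffer-only control.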

[5] = Binding affinity to recombinant HIV1 NL4-3 capsid L211A mutant by isothermal titration calorimetry; parameters: species or system Human immunodeficiency virus 1; procedure, shortened: as §1
[6] = system: Human immunodeficiency virus 1; assay: Selectivity ratio of Kd for recombinant HIV1 NL4-3 capsid N183A mutant to Kd for full length HIV1 capsid (1 to 231 residues)
Procedure, shortened: (§2)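 Ratio of ITC-derived KD for each mutant CA to KD for wild-type CA. Titrations were at 25 °C in 30 mM MES pH 6.0, 10% glycerol, 2 mM 2-mercaptoethanol, 2% DMSO. Peptide ligand (320–350 µM) was injected into 23–33 µM protein, with a buffer-only control.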

[7] = system: Human immunodeficiency virus 1; assay: Selectivity ratio of Kd for recombinant HIV1 NL4-3 capsid E187A mutant to Kd for full length HIV1 capsid (1 to 231 residues); procedure, shortened: as §2
[8] = Binding affinity to recombinant HIV1 NL4-3 capsid N183A mutant by isothermal titration calorimetry; parameters: species or system Human immunodeficiency virus 1; procedure, shortened: as §1
[9] = molecular target: T1, Structural capsid protein; assay: Binding affinity to HIV1 NL4-3 capsid C-terminal domain (146 to 231 residues) by isothermal titration calorimetry
Procedure, shortened: (§3)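 ITC at 25 °C (Auto-iTC200) in 30 mM MES pH 6.0, 10% glycerol, 2 mM 2-mercaptoethanol, 2% DMSO. Protein and peptide concentrations were set by HPLC amino acid analysis. 320–350 µM peptide ligand was injected in 2 µl steps into 23–33 µM protein until saturated. A buffer-only injection control was run, and titrations were repeated in two buffers of differing ionization enthalpy.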

[10] = system: Human immunodeficiency virus 1; assay: Selectivity ratio of Kd for recombinant HIV1 NL4-3 capsid L211A mutant to Kd for full length HIV1 capsid (1 to 231 residues); procedure, shortened: as §2
[11] = Binding affinity to recombinant HIV1 NL4-3 capsid Y169A mutant by isothermal titration calorimetry; parameters: species or system Human immunodeficiency virus 1; procedure, shortened: as §1
[12] = Binding affinity to recombinant HIV1 NL4-3 capsid L211S mutant by isothermal titration calorimetry; parameters: species or system Human immunodeficiency virus 1; procedure, shortened: as §1
[13] = system: Human immunodeficiency virus 1; assay: Selectivity ratio of Kd for recombinant HIV1 NL4-3 capsid L211S mutant to Kd for full length HIV1 capsid (1 to 231 residues); procedure, shortened: as §2
[14] = molecular target: T1, Structural capsid protein; assay: Binding affinity to full length HIV1 NL4-3 capsid (1 to 231 residues) by isothermal titration calorimetry; procedure, shortened: as §3
[15] = system: Human immunodeficiency virus 1; assay: Selectivity ratio of Kd for recombinant HIV1 NL4-3 capsid Y169A mutant to Kd for full length HIV1 capsid (1 to 231 residues); procedure, shortened: as §2
[16] = molecular target: T1, Structural capsid protein; assay: Binding affinity to full length HIV1 NL4-3 dimeric capsid (1 to 231 residues) by isothermal titration calorimetry
Procedure, shortened: (§4)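 VP-ITC at 25 °C in 30 mM MES pH 6.0 with 10% glycerol, 2 mM 2-mercaptoethanol and 2% DMSO; protein concentrations by HPLC amino acid analysis. Ligand concentration was estimated by UV spectra after centrifugation to remove precipitate. 9 µl aliquots of 31 µM ligand went into 3.9 µM CA dimer or 3.1 µM CA CTD dimer to saturation. Ligand-into-buffer heat was subtracted.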

[17] = molecular target: T1, Structural capsid protein; assay: Binding affinity to HIV1 NL4-3 dimeric capsid C-terminal domain (146 to 231 residues) by isothermal titration calorimetry; procedure, shortened: as §4
[18] = molecular target: T1, Structural capsid protein; assay: Binding affinity to HIV1 NL4-3 capsid at 25 degC by isothermal titration calorimetry; procedure, shortened: as §3

Compound | IC50 [1] [µM] | viability at 48 h, 10 µM [2] [%] | IC50 [3] [µM] | other results
CCOC(=O)c1cccc(Nc2nc(-c3cccnc3)nc3ccccc23)c1 | 68 | 83 | 5 | –
CC(=O)c1ccc(Nc2nc(-c3cccnc3)nc3ccccc23)cc1 | 14 | 93 | 8 | –
CCOC(=O)c1ccc(Nc2nc(-c3cccnc3C)nc3ccccc23)cc1 | 14 | 100 | > 10 | –
CSc1ccc(Nc2nc(-c3ccncc3)nc3ccccc23)cc1 | – | 95 | 10 | –
CCOC(=O)Cc1ccc(Nc2nc(-c3cccnc3)nc3ccccc23)cc1 | > 100 | 98 | > 10 | –
CC[C@H](C)[C@H](N)C(=O)N[C@H](C(=O)N[C@@H](Cc1ccccc1)C(=O)N[C@@H](CCC(=O)O)C(=O)N[C@@H](CC(=O)O)C(=O)N[C@@H](CC(C)C)C(=O)N[C@@H](CC(C)C)C(=O)N[C@@H](CC(=O)O)C(=O)N[C@@H](Cc1ccc(O)cc1)C(=O)N[C@@H](Cc1ccc(O)cc1)C(=O)NCC(=O)N1CCC[C@H]1C(N)=O)[C@@H](C)O (H-ITFEDLLDYYGP-NH2) | – | – | – | Kd [4]: 5 µM; Kd [5]: 15 µM; Selectivity ratio [6]: 13; Selectivity ratio [7]: 1; Kd [8]: 53 µM; Kd [9]: 3 µM; Selectivity ratio [10]: 4; Kd [11]: 13 µM; Kd [12]: 84 µM; Selectivity ratio [13]: 21; Kd [14]: 4 µM; Selectivity ratio [15]: 3
CON(C)C(=O)c1ccc(Nc2nc(-c3cccnc3)nc3ccccc23)cc1 | 37 | 97 | > 10 | –
CC(=O)c1ccc(Nc2nc(-c3ccncc3)nc3ccccc23)cc1 | 9 | 96 | 4.6 | –
NC(=O)c1ccc(Nc2nc(-c3ccncc3)nc3ccccc23)cc1 | > 100 | 97 | > 10 | –
OC(c1ccc(Nc2nc(-c3cccnc3)nc3ccccc23)cc1)(C(F)(F)F)C(F)(F)F | > 100 | 46 | – | –
CCOC(=O)c1cccc(Nc2nc(-c3ccncc3)nc3ccccc23)c1 | 21 | 96 | 5.3 | –
O=C(NCCF)c1ccc(Nc2nc(-c3cccnc3)nc3ccccc23)cc1 | 3 | 90 | > 10 | –
CC(O)c1ccc(Nc2nc(-c3cccnc3)nc3ccccc23)cc1 (stereo not drawn) | > 100 | 98 | > 10 | –
CC(=O)c1cccc(Nc2nc(-c3cccnc3)nc3ccccc23)c1 | 30 | 89 | 8 | –
CCOC(=O)c1ccccc1Nc1nc(-c2ccncc2)nc2ccccc12 | 37 | 97 | > 10 | –
O=C(NCCO)c1ccc(Nc2nc(-c3cccnc3)nc3ccccc23)cc1 | > 100 | 100 | > 10 | –
CCNS(=O)(=O)c1ccc(Nc2nc(-c3cccnc3)nc3ccccc23)cc1 | > 100 | 97 | > 10 | –
O=C(O)c1ccc(Nc2nc(-c3ccncc3)nc3ccccc23)cc1 | > 100 | 98 | > 10 | –
CONC(=O)c1ccc(Nc2nc(-c3cccnc3)nc3ccccc23)cc1 | 63 | 99 | > 10 | –
CS(=O)(=O)c1ccc(Nc2nc(-c3ccncc3)nc3ccccc23)cc1 | > 100 | 97 | > 10 | –
O=C(c1ccc(Nc2nc(-c3cccnc3)nc3ccccc23)cc1)C(F)(F)F | > 100 | 62 | – | –
NS(=O)(=O)c1ccc(Nc2nc(-c3cccnc3)nc3ccccc23)cc1 | 80 | 98 | > 10 | –
C[S+]([O-])c1ccc(Nc2nc(-c3ccncc3)nc3ccccc23)cc1 (stereo not drawn) | > 100 | 98 | > 10 | –
OC(c1ccc(Nc2nc(-c3cccnc3)nc3ccccc23)cc1)C(F)(F)F (stereo not drawn) | > 100 | 87 | 10 | –
CCOC(=O)c1ccc(Nc2nc(-c3cccnc3)nc3ccccc23)cc1 | 47 | 84 | 4.7 | –
CCNC(=O)c1ccc(Nc2nc(-c3cccnc3)nc3ccccc23)cc1 | > 100 | 97 | > 10 | –
CCOC(=O)c1ccc(Nc2nc(-c3ccncc3)nc3ccccc23)cc1 | 8 | 96 | > 10 | Kd [16]: 0.14 µM; Selectivity ratio [6]: 7; Kd [8]: 0.89 µM; Kd [17]: 0.038 µM; Kd [12]: 1.9 µM; Selectivity ratio [13]: 14; Kd [14]: 0.14 µM
O=C(O)c1ccc(-c2nc(-c3ccccc3)c(-c3ccccc3)[nH]2)cc1 | – | – | – | Kd [18]: 85 µM
N#Cc1ccc(Nc2nc(-c3ccncc3)nc3ccccc23)cc1 | 4 | 96 | > 10 | –
